Test results: ChEMBL document CHEMBL4351026, “Antifungal activity, mode of action variability, and subcellular distribution of coumarin-based antifungal azoles” (Eur J Med Chem, 2019)
Values after ≈ are worked out from the molar mass of the structure shown. Active and inactive are the calls of the source. The rule behind the calls is not given here.

Columns and labels:
Nakaseomyces glabratus [1] = assay: Antifungal activity against Candida glabrata ATCC 66032 assessed as reduction in fungal cell growth incubated for 24 hrs by MTT based broth double dilution method; format: functional; settings: ATCC 66032, 24 h
Method in brief: (§1)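 Broth double-dilution in Casitone broth. Starter cultures were grown 24 or 48 h at 37 °C, 5% CO₂, diluted 1:100, and added to serial two-fold dilutions at 64 to 0.007 µg/mL. Final inoculum was 5 x 10^4 to 5 x 10^5 CFU/mL; DMSO was 0.0012–1.3%. Plates were incubated at 37 °C, 5% CO₂, then MTT was added for 2 h. MIC followed CLSI M27-A3. Triplicates, two independent experiments.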

Candida parapsilosis [2] = assay: Antifungal activity against Candida parapsilosis ATCC 22019 assessed as reduction in fungal cell growth incubated for 24 hrs by MTT based broth double dilution method; format: functional; settings: Lodderomyces parapsilosis, ATCC 22019, 24 h; method in brief: as §1
Nakaseomyces glabratus [3] = assay: Antifungal activity against Candida glabrata 192 assessed as reduction in fungal cell growth incubated for 48 hrs by MTT based broth double dilution method; format: functional; settings: Nakaseomyces glabratus, 192, 48 h; method in brief: as §1
Candida albicans [4] = assay: Antifungal activity against Candida albicans ATCC 90028 assessed as reduction in fungal cell growth incubated for 48 hrs by MTT based broth double dilution method; format: functional; settings: ATCC 90028, 48 h; method in brief: as §1
[5] = system: Meyerozyma guilliermondii; assay: Antifungal activity against Candida guilliermondii T-47 assessed as reduction in fungal cell growth incubated for 24 hrs by MTT based broth double dilution method; format: functional; settings: T-47, 24 h; method in brief: as §1
Nakaseomyces glabratus [6] = assay: Antifungal activity against Candida glabrata 192 assessed as reduction in fungal cell growth incubated for 24 hrs by MTT based broth double dilution method; format: functional; settings: Nakaseomyces glabratus, 192, 24 h; method in brief: as §1
Nakaseomyces glabratus [7] = assay: Antifungal activity against Candida glabrata ATCC 2001 assessed as reduction in fungal cell growth incubated for 24 hrs by MTT based broth double dilution method; format: functional; settings: ATCC 2001, 24 h; method in brief: as §1
Candida albicans [8] = assay: Antifungal activity against Candida albicans SN152 assessed as zone inhibition at 25 ug incubated for 24 hrs by disk diffusion method; format: functional, organism-based
Method in brief: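 Strains were streaked on YPD agar and grown at 30 °C: 24 h for parental SN152, 48 h for the erg11ΔΔ erg3ΔΔ mutant. Colonies were suspended in PBS and adjusted to OD 0.02 (SN152) or 0.03 (mutant), then spread on Casitone plates. A 6-mm disk loaded with 25 µg compound was placed centrally. Plates were incubated at 30 °C and photographed after 24 h.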

Candida albicans [9] = assay: Antifungal activity against Candida albicans SN152 assessed as reduction in fungal cell growth incubated for 48 hrs by MTT based broth double dilution method; format: functional; settings: SN152, 48 h; method in brief: as §1
Candida parapsilosis [10] = assay: Antifungal activity against Candida parapsilosis ATCC 90018 assessed as reduction in fungal cell growth incubated for 24 hrs by MTT based broth double dilution method; format: functional; settings: Lodderomyces parapsilosis, ATCC 90018, 24 h; method in brief: as §1
Candida albicans [11] = assay: Antifungal activity against Candida albicans P-87 assessed as reduction in fungal cell growth incubated for 24 hrs by MTT based broth double dilution method; format: functional; settings: P-87, 24 h; method in brief: as §1
Candida albicans [12] = assay: Antifungal activity against ERG11/ERG3 knocked out Candida albicans SN152 assessed as zone of inhibition at 25 ug […] by disk diffusion method; format: functional, organism-based
Nakaseomyces glabratus [13] = assay: Antifungal activity against Candida glabrata ATCC 66032 assessed as reduction in fungal cell growth incubated for 48 hrs by MTT based broth double dilution method; format: functional; settings: ATCC 66032, 48 h; method in brief: as §1
Candida dubliniensis = assay: Antifungal activity against Candida dubliniensis T-99 assessed as reduction in fungal cell growth incubated for 24 hrs by MTT based broth double dilution method; format: functional; settings: T-99, 24 h; method in brief: as §1
Candida albicans [14] = assay: Antifungal activity against Candida albicans ATCC 90028 assessed as reduction in fungal cell growth incubated for 24 hrs by MTT based broth double dilution method; format: functional; settings: ATCC 90028, 24 h; method in brief: as §1
Candida albicans [15] = assay: Antifungal activity against Candida albicans SN152 assessed as reduction in fungal cell growth incubated for 24 hrs by MTT based broth double dilution method; format: functional; settings: SN152, 24 h; method in brief: as §1
Cytochrome P450 3A4 = Cytochrome P450 3A4 (Homo sapiens, UniProt P08684); assay: Inhibition of recombinant human CYP3A4 using Luciferin-PPXE as substrate preincubated for 10 mins followed by NADPH addition measured after 15 mins by luminometric method; format: ADME
Cytochrome P450 3A4, sequence (P08684 whole entry): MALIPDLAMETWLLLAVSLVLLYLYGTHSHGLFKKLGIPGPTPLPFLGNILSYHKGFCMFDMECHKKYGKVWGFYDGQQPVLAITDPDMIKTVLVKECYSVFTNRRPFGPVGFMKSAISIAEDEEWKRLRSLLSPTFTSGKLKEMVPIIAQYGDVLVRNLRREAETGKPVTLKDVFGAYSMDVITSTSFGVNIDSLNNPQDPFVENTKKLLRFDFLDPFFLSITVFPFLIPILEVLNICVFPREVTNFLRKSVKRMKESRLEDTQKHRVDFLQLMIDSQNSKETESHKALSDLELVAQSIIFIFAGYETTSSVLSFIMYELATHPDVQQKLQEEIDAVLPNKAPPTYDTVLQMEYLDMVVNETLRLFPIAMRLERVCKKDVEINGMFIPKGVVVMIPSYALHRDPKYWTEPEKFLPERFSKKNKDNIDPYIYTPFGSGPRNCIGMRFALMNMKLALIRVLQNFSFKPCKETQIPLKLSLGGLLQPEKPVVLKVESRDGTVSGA
Method in brief: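 P450-Glo luminescent assay, Luciferin-PPXE substrate. Compound was mixed with membranes containing recombinant human CYP3A4; controls were vehicle with membranes lacking CYP3A4. After 10 min preincubation at 37 °C, NADPH regeneration reagent was added and the mixture kept 15 min at 37 °C. Luciferin detection reagent stopped the reaction; after 20 min at room temperature, luminescence was read. Duplicates.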

[16] = Cytotoxicity against human HEK293T cells assessed as reduction in cell viability at 5 to 50 uM incubated for 24 hrs by XTT assay relative to control; format: cell-based, HEK-293T; settings: HEK293T cells, read-out: INH
Method in brief: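 HEK-293T cells were grown in DMEM with 10% FBS, 1% NEAA, 1% pyruvate and pen-strep-nystatin at 37 °C and 5% CO2. 7000 cells/well were seeded on poly-D-lysine-coated wells. After 24 h the medium was renewed and compounds were added at 5–50 µM from 1 mM stocks in 10% DMSO/0.3% Tween/PBS. After 24 h, XTT was added for 2 h at 37 °C, with absorbance read at 475 nm (reference 660 nm).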

HEK-293T = assay: Cytotoxicity against human HEK293T cells assessed as reduction in cell viability at 5 to 50 uM incubated for 24 hrs by XTT assay; format: cell-based
Method in brief: (§2)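 HEK-293T were grown in DMEM with 10% FBS; HepG2 in RPMI with 15% FBS; both at 37 °C, 5% CO₂. Cells (4000 HepG2 or 7000 HEK-293T per well) were seeded on poly-D-lysine wells. After 24 h the medium was renewed and compounds added at 5–50 µM from 1 mM stocks in 10% DMSO/0.3% Tween/PBS. After 24 h more, XTT was added for 2 h at 37 °C; absorbance was read at 475 nm against 660 nm reference.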

HepG2 = assay: Cytotoxicity against human HepG2 cells assessed as reduction in cell viability at 5 to 50 uM incubated for 24 hrs by XTT assay; format: cell-based; settings: hepg2, 24 h; method in brief: as §2
[17] = Cytotoxicity against human HepG2 cells assessed as reduction in cell viability at 5 to 50 uM incubated for 24 hrs by XTT assay relative to control; format: cell-based; settings: read-out: INH
Method in brief: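 HepG2 cells were maintained in RPMI with 15% FBS, 1% NEAA, 1% pyruvate and pen-strep-nystatin at 37 °C and 5% CO2. 4000 cells/well were plated on poly-D-lysine coating and given fresh medium after 24 h. Compounds were dosed at 5–50 µM from 1 mM stocks in 10% DMSO/0.3% Tween/PBS and incubated 24 h. Viability was read by XTT (2 h, 37 °C) at 475 nm against 660 nm.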

| Compound | MIC (Nakaseomyces glabratus [1]) [µg/mL] | MIC (Candida parapsilosis [2]) [µg/mL] | MIC (Nakaseomyces glabratus [3]) [µg/mL] | MIC (Candida albicans [4]) [µg/mL] | MIC [5] [µg/mL] | MIC (Nakaseomyces glabratus [6]) [µg/mL] | MIC (Nakaseomyces glabratus [7]) [µg/mL] | inhibition zone (IZ) (Candida albicans [8]) | MIC (Candida albicans [9]) [µg/mL] | MIC (Candida parapsilosis [10]) [µg/mL] | MIC (Candida albicans [11]) [µg/mL] | inhibition zone (IZ) (Candida albicans [12]) | MIC (Nakaseomyces glabratus [13]) [µg/mL] | MIC (Candida dubliniensis) [µg/mL] | MIC (Candida albicans [14]) [µg/mL] | MIC (Candida albicans [15]) [µg/mL] | also measured |
| --- | --- | --- | --- | --- | --- | --- | --- | --- | --- | --- | --- | --- | --- | --- | --- | --- | --- |
| Clc1ccc(COC(Cn2ccnc2)c2ccc(Cl)cc2Cl)c(Cl)c1 (configuration not stated) [MICONAZOLE] | 2 (≈ 4.81 µM) | 0.003 (≈ 0.00721 µM) | 0.125 (≈ 0.3 µM) | 0.015 (≈ 0.036 µM) | 0.06 (≈ 0.144 µM) | 0.06 (≈ 0.144 µM) | 1 (≈ 2.4 µM) | Active | 0.015 (≈ 0.036 µM) | 0.06 (≈ 0.144 µM) | 0.007 (≈ 0.0168 µM) | Active | 4 (≈ 9.61 µM) | 0.06 (≈ 0.144 µM) | 0.007 (≈ 0.0168 µM) | 0.007 (≈ 0.0168 µM) |  |
| O=C(NCC(O)(Cn1cncn1)c1ccc(F)cc1F)c1cc2ccc(O)cc2oc1=O (racemic) | > 64 | > 64 |  |  | > 64 | > 64 | 64 (≈ 145 µM) |  |  | > 64 | 64 (≈ 145 µM) |  |  | > 64 | 64 (≈ 145 µM) | > 64 |  |
| O=C(NCC(O)(Cn1cncn1)c1ccc(F)cc1F)c1cc2ccc(Cl)cc2[nH]c1=O (racemic) | 64 (≈ 139 µM) | 8 (≈ 17.4 µM) |  |  | 8 (≈ 17.4 µM) | 16 (≈ 34.8 µM) | > 64 |  |  | 1 (≈ 2.17 µM) | 1 (≈ 2.17 µM) |  |  | 8 (≈ 17.4 µM) | 1 (≈ 2.17 µM) | 0.5 (≈ 1.09 µM) |  |
| CCC(C)n1ncn(-c2ccc(N3CCN(c4ccc(OCC5COC(Cn6cncn6)(c6ccc(Cl)cc6Cl)O5)cc4)CC3)cc2)c1=O (racemic) [ITRACONAZOLE] | 1 (≈ 1.42 µM) | 0.03 (≈ 0.0425 µM) | 0.125 (≈ 0.177 µM) | 0.007 (≈ 0.00992 µM) | 0.03 (≈ 0.0425 µM) | 0.125 (≈ 0.177 µM) | 1 (≈ 1.42 µM) |  | 0.007 (≈ 0.00992 µM) | 0.007 (≈ 0.00992 µM) | 0.007 (≈ 0.00992 µM) |  | > 64 | 0.06 (≈ 0.085 µM) | 0.007 (≈ 0.00992 µM) | 0.007 (≈ 0.00992 µM) |  |
| CCC(CC)Oc1ccc2cc(C(=O)NCC(O)(Cn3cncn3)c3ccc(F)cc3F)c(=O)oc2c1 (racemic) | > 64 | 2 (≈ 3.9 µM) | 8 (≈ 15.6 µM) | 0.5 (≈ 0.976 µM) | 2 (≈ 3.9 µM) | 4 (≈ 7.8 µM) | 32 (≈ 62.4 µM) |  | 0.5 (≈ 0.976 µM) | 0.5 (≈ 0.976 µM) | 0.125 (≈ 0.244 µM) |  | > 64 | 2 (≈ 3.9 µM) | 0.125 (≈ 0.244 µM) | 0.25 (≈ 0.488 µM) | IC50 (Cytochrome P450 3A4): ≥ 2500 nM |
| OC(Cn1cncn1)(Cn1cncn1)c1ccc(F)cc1F [FLUCONAZOLE] | 64 (≈ 209 µM) | 2 (≈ 6.53 µM) | 8 (≈ 26.1 µM) | 0.5 (≈ 1.63 µM) | 4 (≈ 13.1 µM) | 8 (≈ 26.1 µM) | 64 (≈ 209 µM) | Active | 1 (≈ 3.27 µM) | 1 (≈ 3.27 µM) | 0.25 (≈ 0.816 µM) | inactive | > 64 | 4 (≈ 13.1 µM) | 0.5 (≈ 1.63 µM) | 0.25 (≈ 0.816 µM) | cytotoxicity at 24 h, up to 50 µM [16]: < 40%; Activity (HEK-293T): Non-Toxic; Activity (HepG2): Non-Toxic; cytotoxicity at 24 h, up to 50 µM [17]: < 40% |
| CCC(CC)Oc1ccc2cc(C(=O)NCC(O)(Cn3ccnc3)c3ccc(F)cc3F)c(=O)oc2c1 (racemic) | 2 (≈ 3.91 µM) | 0.25 (≈ 0.489 µM) | 2 (≈ 3.91 µM) | 0.06 (≈ 0.117 µM) | 0.125 (≈ 0.244 µM) | 1 (≈ 1.95 µM) | 4 (≈ 7.82 µM) | Active | 0.06 (≈ 0.117 µM) | 0.125 (≈ 0.244 µM) | 0.015 (≈ 0.0293 µM) | Active | 4 (≈ 7.82 µM) | 0.25 (≈ 0.489 µM) | 0.03 (≈ 0.0586 µM) | 0.03 (≈ 0.0586 µM) | IC50 (Cytochrome P450 3A4): 332 nM |
